# Experimental data: ChEMBL document CHEMBL1128460, “Design, synthesis, and structure-activity relationships of a new series of alpha-adrenergic agonists: spiro[(1,3-diazacyclopent-1-ene)-5,2'-(1',2',3',4'- tetrahydronaphthalene)]” (J Med Chem, 1995)
# What was measured:
# Canis familiaris [1] = species: Canis familiaris; test: Effective concentration for the agonist in the isolated blood vessel using in vitro saphenous vein; type: functional; details: Canis lupus familiaris
# Method in brief: (§1)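 Vessel segments from mongrel dogs (15–25 kg) anesthetized with pentobarbital (30 mg/kg iv), mounted for isometric tension in physiological saline. Equilibrated 90 min with bath changes every 30 min, rauwolscine (10^-7 M) present throughout. Primed with KCl (100 mM), then phenylephrine (1 µM). Agonist concentration–response curves run at half-log steps, giving EC50 (µM) and Emax as % of phenylephrine maximum; mean ±SD.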
# [2] = Ratio of C20 obtained in the absence or presence of [C20 (1 mg of yohimbine.) / C20 (control)]; type: functional
# Method in brief: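 Pithed rat arterial pressure assay with tertatolol (100 mg/kg) pretreatment, then yohimbine (1 mg/kg) 10 min later. Cumulative iv agonist doses given at 20 s intervals after a further 10 min, C20 (+20 mmHg dose) obtained. Ratio expressed as C20(yohimbine)/C20(control); 3–6 determinations.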
# [3] = molecular target: T1, Adrenergic receptor alpha (Rattus norvegicus) (UniProt P15823+P23944+P43140+P22086+P19328+P22909); test: Alpha adrenergic activity was evaluated as maximal pressure response caused by agonist, expressed in mmHg (the maximum obtained with phenylephrine is 150 mmHg).; type: functional
# [4] = Ratio of C20 obtained in the absence or presence of [C20 ( 0.1 mg of prazosin ) / C20 (control)]; type: functional
# Method in brief: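 Pithed rats pretreated with tertatolol (100 mg/kg), then 10 min later with prazosin (100 µg/kg). Cumulative iv agonist doses given another 10 min later at 20 s intervals. Arterial pressure recorded, C20 (dose giving +20 mmHg) determined. Ratio calculated as C20(prazosin)/C20(control); 3–6 determinations.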
# Canis familiaris [5] = species: Canis familiaris; test: Maximal contractile response obtained with the agonist (expressed as a percentage of the maximal contraction to phenylephrine in the dog saphenous vein); type: functional, Canis lupus familiaris; method in brief: as §1
# Canis familiaris [6] = species: Canis familiaris; test: Effective concentration for the agonist in the isolated blood vessel using in vitro femoral artery; type: functional; details: Canis lupus familiaris; method in brief: as §1
# [7] = molecular target: T1, Adrenergic receptor alpha (Rattus norvegicus); test: Alpha adrenergic activity was evaluated as concentration (iv) which increases the arterial pressure by 20 mmHg in the pithed rat; type: functional, organism-based; details: Artery
# Canis familiaris [8] = species: Canis familiaris; test: Maximal contractile response obtained with the agonist (expressed as a percentage of the maximal contraction to phenylephrine in the dog femoral artery); type: functional, Canis lupus familiaris; method in brief: as §1
# [9] = molecular target: T2, Adrenergic receptor alpha-1 (Rattus norvegicus, UniProt P15823+P23944+P43140); test: Displacement of [3H]prazosin from rat cortex Alpha-1 adrenergic receptor
# T2 sequence (P15823 whole entry): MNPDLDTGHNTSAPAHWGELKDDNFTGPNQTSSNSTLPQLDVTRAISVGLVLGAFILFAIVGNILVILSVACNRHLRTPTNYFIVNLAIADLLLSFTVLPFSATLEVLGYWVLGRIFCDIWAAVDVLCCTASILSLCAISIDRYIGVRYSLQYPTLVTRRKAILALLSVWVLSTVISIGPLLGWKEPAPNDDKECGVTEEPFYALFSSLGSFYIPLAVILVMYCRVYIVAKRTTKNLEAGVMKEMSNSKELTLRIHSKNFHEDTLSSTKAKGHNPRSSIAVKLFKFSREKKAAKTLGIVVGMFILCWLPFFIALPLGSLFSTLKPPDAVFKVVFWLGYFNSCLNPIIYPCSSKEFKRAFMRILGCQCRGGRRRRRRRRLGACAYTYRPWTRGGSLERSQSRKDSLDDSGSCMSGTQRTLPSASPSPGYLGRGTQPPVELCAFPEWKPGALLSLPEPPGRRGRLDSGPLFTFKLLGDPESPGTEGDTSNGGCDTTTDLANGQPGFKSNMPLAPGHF
# T2 sequence (P23944 whole entry): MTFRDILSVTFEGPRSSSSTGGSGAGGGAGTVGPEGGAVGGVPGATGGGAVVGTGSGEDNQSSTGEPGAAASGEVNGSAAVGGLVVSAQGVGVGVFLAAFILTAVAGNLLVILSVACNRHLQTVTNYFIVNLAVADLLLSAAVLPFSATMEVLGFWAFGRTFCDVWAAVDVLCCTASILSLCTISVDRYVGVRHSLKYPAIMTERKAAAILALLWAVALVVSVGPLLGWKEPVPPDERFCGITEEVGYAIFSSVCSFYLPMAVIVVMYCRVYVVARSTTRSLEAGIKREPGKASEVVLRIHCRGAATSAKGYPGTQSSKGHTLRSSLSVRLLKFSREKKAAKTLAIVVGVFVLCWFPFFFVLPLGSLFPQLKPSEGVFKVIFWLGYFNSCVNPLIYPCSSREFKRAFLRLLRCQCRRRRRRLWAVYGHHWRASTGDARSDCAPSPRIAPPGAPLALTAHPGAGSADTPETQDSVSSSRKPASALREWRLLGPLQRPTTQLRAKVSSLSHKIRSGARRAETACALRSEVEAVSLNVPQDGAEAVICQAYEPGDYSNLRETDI
# T2 sequence (P43140 whole entry): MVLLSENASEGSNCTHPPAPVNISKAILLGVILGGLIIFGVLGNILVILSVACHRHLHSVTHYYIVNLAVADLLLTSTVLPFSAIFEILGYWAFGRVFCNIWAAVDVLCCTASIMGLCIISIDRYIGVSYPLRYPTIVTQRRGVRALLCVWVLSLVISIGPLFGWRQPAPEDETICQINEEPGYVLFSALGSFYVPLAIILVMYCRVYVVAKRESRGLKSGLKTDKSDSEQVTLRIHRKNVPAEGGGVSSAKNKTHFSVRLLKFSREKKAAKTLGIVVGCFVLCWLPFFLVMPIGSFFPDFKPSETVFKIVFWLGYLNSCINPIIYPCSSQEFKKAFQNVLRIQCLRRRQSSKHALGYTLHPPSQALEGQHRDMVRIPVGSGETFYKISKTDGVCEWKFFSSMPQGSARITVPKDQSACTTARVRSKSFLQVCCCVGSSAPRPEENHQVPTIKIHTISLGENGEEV
# Method in brief: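 Rat cortex membranes labelled with [3H]prazosin (0.3 nM), nonspecific binding with prazosin (10 µM). Nine drug concentrations spanning 3 log units, IC50 by log-probit analysis. Ki by Cheng–Prusoff using Kd from Scatchard saturation. At least three independent experiments in duplicate.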
SMILES,EC50 (Canis familiaris [1]),Max [3],EC50 (Canis familiaris [6]),C20 [7],Ki [9],Ratio [2],Ratio [4],Emax (Canis familiaris [5]),Emax (Canis familiaris [8])
Clc1cccc2c1CC1(CC2)CN=CN1 (stereo not drawn),240 nM,133 mmHg,1600 nM,0.3 µg/kg,,4.7,1.9,95,83
Cc1ccc(C)c2c1CCC1(CN=CN1)C2 (stereo not drawn),2400 nM,140 mmHg,3000 nM,0.5 µg/kg,,4.8,2.1,84,67
COc1ccc(SC)c2c1C[C@@H]1[C@@H](C2)OCCN1C,23 nM,123 mmHg,38000 nM,23 µg/kg,,2.4,5.1,38,28
COc1cc2c(cc1O)CCC1(CN=CN1)C2 (stereo not drawn),19000 nM,134 mmHg,1400 nM,1.2 µg/kg,,2.8,9.2,97,69
Clc1cc2c(cc1Cl)CC1(CC2)CN=CN1 (stereo not drawn),44000 nM,101 mmHg,,33 µg/kg,,3.1,7,36,0
Oc1cccc2c1CC1(CC2)CN=CN1 (stereo not drawn),10000 nM,119 mmHg,39000 nM,4.3 µg/kg,,12,0.9,66,22
FC(F)(F)c1ccc2c(c1)CC1(CC2)CN=CN1 (stereo not drawn),,55 mmHg,,320 µg/kg,,2.7,10,7,
COc1ccc(SC)c2c1CC1(CC2)CN=CN1 (stereo not drawn),180 nM,136 mmHg,290 nM,0.003 µg/kg,600 nM,45,75,98,96
CCOc1ccc(OCC)c2c1CCC1(CN=CN1)C2 (stereo not drawn),2700 nM,157 mmHg,850 nM,0.6 µg/kg,,7.7,24,68,55
C1=NC2(CCc3ccccc3C2)CO1 (stereo not drawn),,38 mmHg,,> 10000 µg/kg,,,,0,0
CC(C)Oc1ccc2c(c1)CCC1(CN=CN1)C2 (stereo not drawn),3900 nM,62 mmHg,,74 µg/kg,,66,11,15,0
CN1C=NC2(CCc3ccccc3C2)C1 (stereo not drawn),25000 nM,77 mmHg,,150 µg/kg,,2.5,2.1,31,0

# Now from value to molecule, other results behind:
EC50 (Canis familiaris [1]),Max [3],EC50 (Canis familiaris [6]),C20 [7],Ki [9],SMILES,Ratio [2],Ratio [4],Emax (Canis familiaris [5]),Emax (Canis familiaris [8])
7300 nM,109 mmHg,700 nM,7.9 µg/kg,,COc1cc2c(c(OC)c1)CCC1(CN=CN1)C2 (stereo not drawn),2.6,2.9,44,25
800 nM,139 mmHg,2000 nM,0.85 µg/kg,3400 nM,COc1cccc2c1CCC1(CN=CN1)C2 (stereo not drawn),4.7,5.4,101,93
300 nM,128 mmHg,120 nM,0.05 µg/kg,2000 nM,COc1ccc(OC)c2c1CCC1(CN=CN1)C2 (stereo not drawn),2,21,106,77
,129 mmHg,,98 µg/kg,,COc1cc2c(cc1OC)CC1(CC2)CN=CN1 (stereo not drawn),,1.8,,
52000 nM,53 mmHg,50000 nM,57 µg/kg,,NC1=NC2(CCc3ccccc3C2)CN1 (stereo not drawn),26,2.5,36,2
2100 nM,114 mmHg,14000 nM,5.4 µg/kg,,Cc1ccc2c(c1)CCC1(CN=CN1)C2 (stereo not drawn),6.1,1.3,44,12
40000 nM,45 mmHg,,465 µg/kg,,CC(C)(C)c1ccc2c(c1)CC1(CC2)CN=CN1 (stereo not drawn),1.6,1.7,35,0
52000 nM,107 mmHg,50000 nM,142 µg/kg,,COc1ccc2c(c1OC)CCC1(CN=CN1)C2 (stereo not drawn),2.4,2.9,67,21
6300 nM,84 mmHg,,31 µg/kg,,Fc1cc(F)c2c(c1)CC1(CC2)CN=CN1 (stereo not drawn),5.7,2.4,35,0
2300 nM,95 mmHg,26000 nM,5.2 µg/kg,,NC1=NC2(CCc3ccccc3C2)CO1 (stereo not drawn),19.6,3.5,76,18
75000 nM,61 mmHg,,209 µg/kg,,CCc1ccc2c(c1)CC1(CC2)CN=CN1 (stereo not drawn),2.6,2.5,50,0
800 nM,147 mmHg,80 nM,0.06 µg/kg,,CCOc1ccc(OC)c2c1CCC1(CN=CN1)C2 (stereo not drawn),4.8,21.5,98,85
400000 nM,113 mmHg,,166 µg/kg,,CC1=NC2(CCc3ccccc3C2)CN1 (stereo not drawn),5.3,1.8,23,0
27 nM,,270 nM,,,COc1ccc(Cl)c2c1CCC1(CN=CN1)C2 (stereo not drawn),,,106,102
6000 nM,137 mmHg,8000 nM,4.2 µg/kg,,Clc1cc(Cl)c2c(c1)CCC1(CN=CN1)C2 (stereo not drawn),,,100,75
,125 mmHg,,7 µg/kg,,Clc1cccc2c1CCC1(CN=CN1)C2 (stereo not drawn),2.8,1.3,,
